This data set in a line: Toxicity liver stage against HepG2, at 10uM. Type of data set: cell-based. Set-up: test concentration 10 uM, cell line HepG2-A16-CD81EGFP. To be noted: human, HepG2-A16-CD81EGFP cells; read-out: INHIBITION
The method, boiled down: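 Uninfected HepG2-A16-CD81EGFP cells, 3 × 10^3 per well, 1536-well, plated on prespotted compound at 10 μM final, parasite-free screening media added to match infected plates; puromycin 10 μM positive, DMSO 0.5% negative; run in parallel with 48 h PbLuc assay at 37 °C, 5% CO2; viability by CellTiter-Glo luminescence, normalized to controls.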

On to `CN1CCC2(CC1)CN(CC1CC1)CC21CCNC1=O` (stereo unspecified), for which the cytotoxicity at 10 µM worked out at 2.02%.
Then `O=C(Cn1ccc2cc(Br)ccc21)NCc1ccc(C(=O)O)cc1`, with 9.6%.
Turning to `CS(=O)(=O)N1CC(c2nc[nH]n2)c2cc(C(=O)NC3CC3)ccc21` (stereo unspecified), the cytotoxicity at 10 µM was -158%.
`O=c1[nH]nc(CCCN2CCOCC2)n1-c1ccc(F)cc1F`: the cytotoxicity at 10 µM is 4.54%.
For `CS(=O)(=O)Cc1nc(CNc2c(F)cc(F)cc2F)cs1`, the cytotoxicity at 10 µM was -4.73%.
Regarding `Cc1noc2ncc(S(=O)(=O)N3CCCC(C)(C)CC3)cc12`, the cytotoxicity at 10 µM stood at 8.88%.
Take `CC(C)NC(=O)[C@H]1C[C@@H]2[C@@H](C1)OCCN2Cc1ccco1`: the cytotoxicity at 10 µM came out at 4.08%.
Then `CCS(=O)(=O)N1CCCC2(COCCN(c3cnccn3)C2)C1` (stereo unspecified), with 10.2%; and `Cn1ccnc1CN1CCCCC1c1nc(-c2ccccc2)no1` (stereo unspecified), with -47.5%; and `O=C(O)CC1COCCN1C(=O)C1(c2ccc(Cl)cc2)CCC1` (stereo unspecified), with -17.8%.
The value for `C/C(=C\c1ccccc1)CN1CCCC(c2nnc3n2CCNCC3)C1` (stereo unspecified) was 6.97%; that for `O=C(Nc1ccccc1OC1CCOC1)c1[nH]nc2c1CCCC2` (stereo unspecified) was 0.271%.
In the case of `CNS(=O)(=O)CC1CCCN1c1ccc(Cl)cn1` (stereo unspecified), the cytotoxicity at 10 µM turned out to be 7.6%.
In the case of `COc1ccnc(C(=O)N2CCCC(c3noc(C)n3)C2)c1` (stereo unspecified), the cytotoxicity at 10 µM is -4.64%.
Then `Cc1noc(C)c1CN1CCN(C(=O)CCn2cncn2)CC1`, with 0.975%.
The value for `Cc1cnn(CCNCC(O)c2ccc(S(C)(=O)=O)cc2)c1` (stereo unspecified) was 1.1%.
Then `CN(c1ccc(F)c(F)c1)S(=O)(=O)c1cc2c(c(C(=O)O)c1)OCCO2`, with -5.38%; and `Cn1cc(C2CC3(CCN(C(=O)c4ccsc4)CC3)NC2=O)cn1` (stereo unspecified), with -3.7%; and `Cc1nc(C)n(CC2CCCCN2c2ccnc(-c3ccccc3)n2)n1` (stereo unspecified), with -1.17%.
On to `COc1ccc(CN2CC[C@@]3(C2)[C@H](O)CN(C)S3(=O)=O)cc1F`, for which the cytotoxicity at 10 µM was -7.86%.
Then `COc1cccc(CC2(CO)CCCN(c3nccs3)C2)c1` (stereo unspecified), with -4.59%; and `CCSc1ncccc1C(=O)NCc1ccc(N(C)C)cc1`, with 4.36%.
For `NC(=O)c1cccc(NC(=O)CSc2ccc3c(c2)CCC3)c1`, the cytotoxicity at 10 µM was 21.4%.
Then `CCOc1cc(=O)n2c(c1C(=O)OCc1cccc(C)c1)CCCC2`, with -15.1%.
The value for `CC1CCN(C(=O)[C@H]2C[C@@H]3CCN(CC4CCOCC4)C[C@H]3O2)CC1` was 5.35%; that for `CC(=O)N(C)CC(=O)Nc1cccc(N2CCN(CC3CC3)CC2)c1` was 1.75%.
The value for `O=C(O)c1cnc(N2CCC(O)CC2)nc1COc1cccc(F)c1` was -9.09%; that for `CN1CC(=O)N(c2ccsc2)CC12CCN(C(=O)c1ccccc1)C2` (stereo unspecified) was -0.516%; that for `CN1CCC(CCc2ccnc(NC(=O)c3ccccn3)c2)CC1` was -2.12%.
For `CN(C)C(=O)CN1CCC2(CCCN(Cc3cccs3)C2)C1=O` (stereo unspecified), the cytotoxicity at 10 µM is -113%.
Then `Cc1cc(NC(=O)N2CCOCC2)nn1-c1cccc(Cl)c1`, with -1.57%; and `CNC(=O)c1ccc2c(c1)C1(CCN(CCOC)CC1)C(=O)N2`, with -1.92%.
The value for `Fc1ccccc1CC1CCN(Cc2cscn2)CC1` was -5.71%; that for `Cc1nnc(NC(=O)CN(C)C2CCCN(c3cccnn3)C2)s1` (stereo unspecified) was -5.64%.
Then `Cc1nccn1-c1ccc(CNC(=O)c2ccc([S+](C)[O-])cc2)cn1` (stereo unspecified), with -18.1%.
As for `CS(=O)(=O)NCCC(=O)NCc1cccnc1-n1cnc2ccccc21`, the cytotoxicity at 10 µM is -0.0143%.
As to `Cc1csc(N2CCCN(Cc3ccn(C)c(=O)c3)CC2)n1`, the cytotoxicity at 10 µM was found to be 12.8%.
In the case of `Cc1ccccc1C1CCN(CCn2cc(-c3cccc(O)c3)nn2)C1` (stereo unspecified), the cytotoxicity at 10 µM was found to be 18.2%.
The value for `CC(C(=O)NCc1ccco1)N1CCN(Cc2nccn2C)CC1` (stereo unspecified) was 7.73%.
Then `Cc1nc(C2CCCCN2C(=O)c2ccccc2)ncc1C(=O)N(C)C` (stereo unspecified), with 1.9%; and `c1cc(CCn2ccc(NC3CCSCC3)n2)ccn1`, with 5.55%.
Regarding `Cc1cc(CN2CCCCC2Cn2cncn2)no1` (stereo unspecified), the cytotoxicity at 10 µM is -8.89%.
Then `Nc1cc(CCC2CN(Cc3ccc(C(=O)O)cc3)CCO2)ccn1` (stereo unspecified), with 6.98%.
Turning to `CCOCC1CN(C(=O)Cc2ccccn2)Cc2cn(C)nc21` (stereo unspecified), the cytotoxicity at 10 µM came out at 1.86%.
Then `NC(c1ccc(Cl)cc1)c1cccs1` (stereo unspecified), with -17.1%; and `Cc1ccc(-c2nc(CN3CCn4c(nnc4C4CC4)C3)no2)cc1`, with -1.99%; and `COCC(=O)N1CCC2(CCC(C(=O)N3CCCC3)O2)CC1` (stereo unspecified), with -1.63%.
Then `COc1cccc(OCc2cc(C(=O)NC[C@H]3CCCN3)n[nH]2)c1`, with -4.9%.
For `O=C(c1ncccn1)N1C[C@H]2CCC[C@@]2(COc2ccccn2)C1`, the cytotoxicity at 10 µM came to 5.29%.
The value for `Cc1cc(F)ccc1S(=O)(=O)NCc1[nH]ncc1Br` was 15.1%; that for `CCC(C)(CC(=O)O)NC(=O)Cc1ccccc1F` (stereo unspecified) was -1.28%; that for `Cc1cc(CS(=O)(=O)CC(=O)N2c3ccccc3CC2C)no1` (stereo unspecified) was -0.284%.
As for `CO[C@H]1CCN(C2CCC2)[C@@H]2CN(Cc3ccncc3)C[C@H]12`, the cytotoxicity at 10 µM is 8.13%.
Then `O=C(NCCc1nccs1)c1n[nH]c2c1CCC2`, with 3.89%; and `CC(C)NC(=O)CC1COC2(CCN(Cc3ccco3)CC2)C1` (stereo unspecified), with -0.567%; and `CN(C)CCN1CC(C(=O)N2CCC(c3cccc(O)c3)CC2)CC1=O` (stereo unspecified), with 0.0902%.
The value for `COc1c(C(=O)NCc2cccnc2)nnn1Cc1ccc(C)cc1` was 11.8%; that for `O=C(NCC1CC1)C1CN(Cc2ccncc2)Cc2ccnn2C1` (stereo unspecified) was -0.902%.
For the compound `COc1cc(C(=O)N2CCCC(c3cc(C)[nH]n3)C2)ccc1C` (stereo unspecified), the cytotoxicity at 10 µM is -17.5%.
For `COc1ccc(-n2cnnc2SCC(=O)N(C)C(C)C)cn1`, the cytotoxicity at 10 µM was 16.7%.
The value for `CCCc1nc(CNCC2CCCN2c2cccnn2)cs1` (stereo unspecified) was -7.07%; that for `CN(C)C(=O)N1CCCC2(CCN(Cc3ccncc3)C2)C1` (stereo unspecified) was 7.61%.
With `CCC(c1ccc(F)cc1)N1CCn2c(CO)nnc2C1` (stereo unspecified), the cytotoxicity at 10 µM is -9.15%.
On to `COCCN(C)Cc1nc(-c2cccc(F)c2F)oc1C`, for which the cytotoxicity at 10 µM came out at 2.56%.
Regarding `CN(C)c1ncc2c(n1)C1(CCN(CC3CC3)C1)COC2` (stereo unspecified), the cytotoxicity at 10 µM was -12.9%.
Regarding `Cc1c(C)n(CC(O)CN2CCN(CCO)CC2)c2c(Cl)cccc12` (stereo unspecified), the cytotoxicity at 10 µM is -12.9%.
The value for `CNC(=O)[C@H]1C[C@@H]2CN(Cc3cccnc3OC)C[C@@H]2N1C(C)=O` was 1.2%.
For `Cc1cnc(N2CCCn3c(nnc3Cn3cccn3)C2)nc1`, the cytotoxicity at 10 µM was found to be 6.19%.
Regarding `O=c1nc(SCc2ccncc2)c2c(n1CCO)CCC2`, the cytotoxicity at 10 µM amounted to 6.9%.
The value for `CCN(C)c1ncc2c(c1C(=O)O)CCN(C1CCOC1)C2` (stereo unspecified) was 11.5%; that for `CCc1cc(O)n2nc(C3CCN(C(=O)c4ccncc4)CC3)cc2n1` was 3.51%.

(Values after ChEMBL document CHEMBL4513216, “Probing the Open Global Health Chemical Diversity Library for Multistage-Active Starting Points for Next-Generation Antimalarials” (ACS Infect Dis, 2020).)
